Experiment [1] deals with Mycolicibacterium smegmatis. In words: Bactericidal activity against Mycobacterium smegmatis at 500 uM after 3 to 24 hrs by colony forming unit count method. The experiment is classed as functional, organism-based. The essentials:
(§1)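 Cultures grown in LBT to OD600 ~0.5, then dosed at 8.9 μM per OD600, or CCCP at 500 μM; no-compound and DMSO controls. OD600 taken at 0, 3, 9 and 24 h. CFU at 0, 9 and 24 h: cells washed, diluted in PBS + 0.05% Tween80, spotted on LBT (Miles–Misra), counted after 3 days at 37°C (5–50 colonies). Three biological replicates.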

For experiment [2], the system named is Mycobacterium tuberculosis. Put plainly: Antimicrobial activity against Mycobacterium tuberculosis H37Ra after 5 days by serial macrobroth dilution method. The experiment is classed as functional, organism-based. As to conditions: 120 h. The essentials: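 M. tuberculosis H37Ra in 7H9 with 0.5% glycerol, 10% ADC and 0.05% Tween80. Serial macrobroth dilution 128–0.5 μg/mL, log-phase inoculum to final OD600 0.005, 37°C, 200 rpm. Growth read visually at 5 days. No-compound and DMSO controls included. Three biological replicates averaged.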
(In broth dilution the organism is exposed to a series of concentrations in liquid medium.)

Experiment [3] has as its system Mycolicibacterium smegmatis. In words: Antimicrobial activity against Mycobacterium smegmatis (MC2) 155 after 24 hrs by serial macrobroth dilution method. As to conditions: (MC2) 155, 24 h. The experiment is classed as functional. Put shortly: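 Serial macrobroth dilution, 128–0.5 μg/mL in LBT (LB + 0.05% Tween80). Log-phase mc²155 inoculated to final OD600 0.005, incubated 37°C at 200 rpm. Growth scored by eye after 24 h. No-compound and DMSO controls included. Figure data are the average of three biological replicates.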

In experiment [4] the test system is Mycolicibacterium smegmatis. Put plainly: (§2) Inhibition of NDH2 in Mycobacterium smegmatis (MC2) 155 membranes assessed NADH oxidation relative to control. The essentials: (§3)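 M. smegmatis membranes at 50 μg/mL in 20 mM sodium phosphate pH 8.0 at 37°C, with compound (0–200 μM) preincubated 30 s. Reaction started with 200 μM NADH; A340 followed (ε 6.22 mM⁻¹cm⁻¹), activity in μmol NADH/min/mg. Data normalized to uninhibited activity, IC50 by log(inhibitor) vs response fit. Mean of three independent experiments.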

Experiment [5] concerns Mycolicibacterium smegmatis. Put plainly: Bactericidal activity against Mycobacterium smegmatis at 8.9 uM after 3 to 24 hrs by colony forming unit count method. The format is functional, organism-based. The essentials: as §1
Experiment [6] has as its system Mycolicibacterium smegmatis. In words: Effect on NDH2 in Mycobacterium smegmatis (MC2) 155 membrane assessed increase in oxygen consumption relative to control. The essentials:
(§4)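 Clark-type O2 electrode, 2 mL mix at 37°C, calibrated to 220 nmol O2/mL with air-saturated 20 mM sodium phosphate pH 8.0. M. smegmatis membrane vesicles (French press, 100,000 × g pellet) driven by 10 mM NADH. Test range 0–80 μM; TPZ 0–200 μM. Controls: 80 μM comparators, DMSO, 200 μM KCN, no compound. Two-tailed t-test, p<0.05.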

Experiment [7] is described as follows: Inhibition of Mycobacterium tuberculosis NDH2.
Experiment [8] concerns Mycolicibacterium smegmatis. Put plainly: Bacteriostatic against Mycobacterium smegmatis at 4.8 ug/ml after 3 to 24 hrs by colony forming unit count method. The format is functional, organism-based. The essentials:
as §1

Experiment [9] can be described thus: as §2. More on the design: species or system Mycolicibacterium smegmatis. Put shortly: as §3
The subject of experiment [10] is Mycolicibacterium smegmatis. Put plainly: Inhibition of NDH2 in Mycobacterium smegmatis (MC2) 155 membrane assessed inhibition of oxygen consumption relative to control. The essentials: as §4

≈ marks a conversion by molar mass, not a printed value. Calls of active or inactive are those of the source. The calls are words filed in the database; no cut-off is given here.

On to `N#CC(C#N)=NNc1cccc(Cl)c1`, for which the outcome in experiment [1] was Active.

Turning to `Clc1ccc2c(c1)Nc1ccccc1S2`, the IC50 in experiment [2] was above 64 µg/mL. This compound gave an MIC in [3] above 64 µg/mL.

In experiment [2], `FC(F)(F)c1ccc2c(c1)Nc1ccccc1S2` displayed an IC50 above 64 µg/mL. Also, in experiment [3], the MIC is above 64 µg/mL.

The compound `CN(C)CCCN1c2ccccc2Sc2ccccc21` [PROMAZINE] gave an IC50 in experiment [2] of 128 µg/mL (≈ 450 µM). For the same compound, the MIC in experiment [3] is above 128 µg/mL.

As to `c1ccc2c(c1)Nc1ccccc1S2` [PHENOTHIAZINE], the inhibition result in [4] was “inactive”. For the same compound, in [2], the half-maximal inhibitory concentration (IC50) is above 64 µg/mL. Further, the result in [5] was inactive. This compound returned a minimal inhibitory concentration (MIC) in experiment [3] above 64 µg/mL.

`CCC[P+](c1ccccc1)(c1ccccc1)c1ccccc1.[Br-]`: the inhibition result in [4] was “inactive”. Further, in experiment [2], the IC50 was above 128 µg/mL. Also, the result in experiment [5] was inactive. In addition, the MIC in experiment [3] is above 128 µg/mL. In addition, the result in experiment [6] was Active.

Consider `Clc1ccc2c(c1)N(CCC[P+](c1ccccc1)(c1ccccc1)c1ccccc1)c1ccccc1S2.[Cl-]`, for which, in experiment [2], inhibition was half-maximal at 1 µg/mL (IC50). Further, in [3], the lowest concentration to inhibit growth (MIC) was 6 µg/mL.

`C=C(C)[C@H]1Cc2c(ccc3c2O[C@@H]2COc4cc(OC)c(OC)cc4[C@@H]2C3=O)O1`: the inhibition entry in experiment [4] was “inactive”.

Take `CC(CN1c2ccccc2Sc2ccccc21)N(C)C` (stereo not drawn) [PROMETHAZINE]: the MIC in experiment [2] turned out to be 20 µg/mL (≈ 70.3 µM).

In experiment [2], `CN(C)CCCN1c2ccccc2Sc2ccc(Cl)cc21` [CHLORPROMAZINE] registered an MIC of 10 µg/mL (≈ 31.4 µM). Besides, half-maximal inhibition in experiment [7] (IC50) was put at 10 µM.

In experiment [2], `FC(F)(F)c1ccc2c(c1)N(CCC[P+](c1ccccc1)(c1ccccc1)c1ccccc1)c1ccccc1S2.[Cl-]` yielded a half-maximal inhibitory concentration (IC50) of 1 µg/mL. In experiment [3], this compound returned an MIC of 12 µg/mL.

Consider `[Cl-].c1ccc([P+](CCCN2c3ccccc3Sc3ccccc32)(c2ccccc2)c2ccccc2)cc1`, for which the outcome in experiment [8] was Active. The compound also returned an IC50 in experiment [9] of 15.1 µM. In addition, the INH in [10] was 40 µM. This compound also yielded an MIC in [3] of 4 µg/mL.

For the compound `CN1CCN(CCCN2c3ccccc3Sc3ccc(C(F)(F)F)cc32)CC1` [TRIFLUOPERAZINE], the IC50 stood at 60.1 µM in experiment [9], 8 µg/mL (≈ 19.6 µM) in experiment [2] and 12 µM in experiment [7]. This compound also showed an INH in experiment [10] of 100 µM. Further, the MIC in experiment [3] stood at 64 µg/mL (≈ 157 µM).

As a reminder, the IC50 is the midpoint of a concentration-inhibition curve. Low values mean higher potency, high ones lower potency. The MIC is the lowest concentration found to suppress growth. A lower MIC goes with inhibition by little substance.

The values above are taken from ChEMBL document CHEMBL3352574, “Incorporation of triphenylphosphonium functionality improves the inhibitory properties of phenothiazine derivatives in Mycobacterium tuberculosis” (Bioorg Med Chem, 2014).
